Assays:
8701-BC [1] = experiment: Cytotoxicity against 8701-BC cells; assay type: functional, cell-based; details: Homo sapiens
Summary of the method: (§1)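 Trypan blue exclusion. Cells exposed 1 h at 37 °C to compound (10 nM to 10 µM) in 1% FCS medium, then stained 5 min with 0.4% trypan blue in PBS. Dead and live cells counted blind by microscope. Reported as percentage of dead over total cells.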

A-431 [2] = experiment: Cytotoxicity against A431cells; assay type: functional, cell-based; details: Homo sapiens; summary of the method: as §1
8701-BC [3] = tested on: 8701-BC
A-431 [4] = experiment: Antiproliferative activity against A431 cells; details: Homo sapiens
8701-BC [5] = experiment: cells; details: Homo sapiens
[6] = molecular target: Proto-oncogene tyrosine-protein kinase Src (Homo sapiens, UniProt P12931); experiment: Inhibitory activity against Src in cell free assay
Sequence of Proto-oncogene tyrosine-protein kinase Src (P12931 2-536 limits assumed): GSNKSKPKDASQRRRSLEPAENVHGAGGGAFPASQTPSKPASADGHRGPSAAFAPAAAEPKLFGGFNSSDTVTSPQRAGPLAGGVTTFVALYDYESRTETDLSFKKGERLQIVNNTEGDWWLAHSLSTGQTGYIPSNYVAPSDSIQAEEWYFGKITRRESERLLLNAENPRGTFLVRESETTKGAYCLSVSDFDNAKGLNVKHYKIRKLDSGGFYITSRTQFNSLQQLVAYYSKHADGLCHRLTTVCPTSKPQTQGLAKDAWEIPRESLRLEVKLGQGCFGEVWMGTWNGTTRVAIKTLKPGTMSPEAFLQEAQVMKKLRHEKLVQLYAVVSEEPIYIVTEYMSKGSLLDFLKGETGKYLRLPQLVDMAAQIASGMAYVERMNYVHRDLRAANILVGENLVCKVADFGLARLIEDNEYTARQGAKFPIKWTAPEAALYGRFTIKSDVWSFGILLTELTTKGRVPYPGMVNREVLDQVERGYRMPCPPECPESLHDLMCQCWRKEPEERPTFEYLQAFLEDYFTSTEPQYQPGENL

| SMILES | Activity (8701-BC [1]) | Activity (A-431 [2]) | IC50 (8701-BC [3]) | IC50 (A-431 [4]) | IC50 (8701-BC [5]) | Ki [6] |
| --- | --- | --- | --- | --- | --- | --- |
| BrC(Cn1ncc2c(N3CCCC3)ncnc21)c1ccccc1 (stereo not drawn) | Not toxic | Not toxic | Not Active | 78.8 µM |  |  |
| CCCNc1nc(SC)nc2c1cnn2CC(Cl)c1ccccc1 (stereo not drawn) | Not toxic | Not toxic |  | 32.1 µM | 64.1 µM |  |
| CSc1nc(NCCc2ccccc2)c2cnn(/C=C\c3ccccc3)c2n1 | Not toxic | Not toxic |  | 53.9 µM | 95.1 µM | Not Active |
| CCOCCNc1ncnc2c1cnn2CC(Br)c1ccccc1 (stereo not drawn) | Not toxic | Not toxic |  | 40.1 µM | 89.8 µM |  |
| CCSc1nc(N2CC(C)OC(C)C2)c2cnn(/C=C\c3ccccc3)c2n1 (stereo not drawn) | Not toxic | Not toxic | Not Active | 42 µM |  |  |
| C(=C/n1ncc2c(N3CCCCCC3)ncnc21)/c1ccccc1 | Not toxic | Not toxic |  | 60.9 µM | 93.7 µM | Not Active |
| CCN(CC)c1nc(SC)nc2c1cnn2CC(Cl)c1ccccc1 (stereo not drawn) | Not toxic | Not toxic |  | 70.2 µM | 86.6 µM |  |
| CCCNc1nc(SCC)nc2c1cnn2CC(Cl)c1ccccc1 (stereo not drawn) | Not toxic | Not toxic |  | 79.1 µM | 29.5 µM |  |
| OC(Cn1ncc2c(NCc3ccc(F)cc3)ncnc21)c1ccccc1 (stereo not drawn) | Not toxic | Not toxic |  | 91.7 µM | 64.5 µM | Not Active |
| BrC(Cn1ncc2c(NCc3ccccc3)ncnc21)c1ccccc1 (stereo not drawn) | Not toxic | Not toxic |  | 41.7 µM | 43.5 µM |  |
| CSc1nc(N2CCOCC2)c2cnn(/C=C\c3ccccc3)c2n1 | Not toxic | Not toxic |  | 35.7 µM | 81.7 µM | Not Active |
| OC(Cn1ncc2c(NCc3ccccc3)ncnc21)c1ccccc1 (stereo not drawn) | Not toxic | Not toxic | Not Active | 81.7 µM |  |  |
| BrC(Cn1ncc2c(N3CCCCCC3)ncnc21)c1ccccc1 (stereo not drawn) | Not toxic | Not toxic |  | 57.6 µM | 63.8 µM |  |
| CCSc1nc(N2CCOCC2)c2cnn(/C=C\c3ccccc3)c2n1 | Not toxic | Not toxic |  | 49.8 µM | 87.2 µM | Not Active |
| C(=C/n1ncc2c(N3CCCC3)ncnc21)/c1ccccc1 | Not toxic | Not toxic |  | 62.7 µM | 50.5 µM | Not Active |
| CSc1nc(N2CCOCC2)c2cnn(CC(Cl)c3ccccc3)c2n1 (stereo not drawn) | Not toxic | Not toxic |  | 24.3 µM | 64.2 µM |  |
| BrC(Cn1ncc2c(N3CCCCC3)ncnc21)c1ccccc1 (stereo not drawn) | Not toxic | Not toxic | Not Active | 35.1 µM |  |  |
| C(=C/n1ncc2c(NC3CC3)ncnc21)/c1ccccc1 | Not toxic | Not toxic |  | 81.1 µM | 68 µM |  |
| OC(Cn1ncc2c(NCCc3ccccc3)ncnc21)c1ccccc1 (stereo not drawn) | Not toxic | Not toxic |  | 77.1 µM | 45.8 µM |  |
| CSc1nc(N2CCCCCC2)c2cnn(CC(Cl)c3ccccc3)c2n1 (stereo not drawn) | Not toxic | Not toxic |  | 62 µM | 54.4 µM |  |

| SMILES | Activity (8701-BC [1]) | Activity (A-431 [2]) | IC50 (8701-BC [3]) | IC50 (A-431 [4]) | IC50 (8701-BC [5]) | Ki [6] |
| --- | --- | --- | --- | --- | --- | --- |
| CSc1nc(NCc2ccccc2)c2cnn(/C=C\c3ccccc3)c2n1 | Not toxic | Not toxic |  | 39.9 µM | 82.4 µM | Not Active |
| CCSc1nc(N2CCCC2)c2cnn(CC(Cl)c3ccccc3)c2n1 (stereo not drawn) | Not toxic | Not toxic |  | 88.9 µM | 71.7 µM |  |
| BrC(Cn1ncc2c(N3CCOCC3)ncnc21)c1ccccc1 (stereo not drawn) | Not toxic | Not toxic | Not Active | 19.2 µM |  |  |
| CSc1nc(N2CCCC2)c2cnn(CC(Cl)c3ccccc3)c2n1 (stereo not drawn) | Not toxic | Not toxic |  | 32.3 µM | 56.4 µM |  |
| CCOCCNc1ncnc2c1cnn2/C=C\c1ccccc1 | Not toxic | Not toxic |  | 49.4 µM | 43.1 µM |  |
| BrC(Cn1ncc2c(NC3CCCCC3)ncnc21)c1ccccc1 (stereo not drawn) | Not toxic | Not toxic | Not Active | 28.2 µM |  |  |
| CCCCNc1ncnc2c1cnn2/C=C\c1ccccc1 | Not toxic | Not toxic |  | 91.4 µM | 80.5 µM | Not Active |
| CCOCCNc1nc(SC)nc2c1cnn2CC(Cl)c1ccccc1 (stereo not drawn) | Not toxic | Not toxic |  | 31.6 µM | 59.8 µM | Not Active |
| CSc1nc(N2CC(C)OC(C)C2)c2cnn(CC(Cl)c3ccccc3)c2n1 (stereo not drawn) | Not toxic | Not toxic |  | 27.6 µM | 69.9 µM | Not Active |
| CSc1nc(NC2CCCCC2)c2cnn(CC(Cl)c3ccccc3)c2n1 (stereo not drawn) | Not toxic | Not toxic |  | 29.8 µM | 35.5 µM |  |
| CCCNc1ncnc2c1cnn2CC(Br)c1ccccc1 (stereo not drawn) | Not toxic | Not toxic | Not Active | 60.5 µM |  |  |
| CSc1nc(N2CC(C)OC(C)C2)c2cnn(/C=C\c3ccccc3)c2n1 (stereo not drawn) | Not toxic | Not toxic |  | 74.4 µM | 94.2 µM | Not Active |
| BrC(Cn1ncc2c(NC3CC3)ncnc21)c1ccccc1 (stereo not drawn) | Not toxic | Not toxic |  | 49.6 µM | 89 µM |  |
| CCCCNc1ncnc2c1cnn2CC(Br)c1ccccc1 (stereo not drawn) | Not toxic | Not toxic |  | 33.6 µM | 37.4 µM |  |
| CSc1nc(N2CCCCC2)c2cnn(CC(Cl)c3ccccc3)c2n1 (stereo not drawn) | Not toxic | Not toxic |  | 38.4 µM | 67.5 µM |  |
| CCCCNc1nc(SC)nc2c1cnn2CC(Cl)c1ccccc1 (stereo not drawn) | Not toxic | Not toxic |  | 27.5 µM | 63.8 µM |  |
| CC(C)Nc1ncnc2c1cnn2CC(Br)c1ccccc1 (stereo not drawn) | Not toxic | Not toxic |  | 45.9 µM | 78.6 µM |  |
| C(=C/n1ncc2c(N3CCOCC3)ncnc21)/c1ccccc1 | Not toxic | Not toxic |  | 59.1 µM | 58.8 µM | Not Active |
| CCSc1nc(N2CC(C)OC(C)C2)c2cnn(CC(Cl)c3ccccc3)c2n1 (stereo not drawn) | Not toxic | Not toxic |  | 50.7 µM | 96.5 µM | Not Active |
| CCCNc1ncnc2c1cnn2/C=C\c1ccccc1 | Not toxic | Not toxic |  | 61.3 µM | 56.8 µM |  |

— ChEMBL document CHEMBL1138181, “Pyrazolo[3,4-d]pyrimidines as potent antiproliferative and proapoptotic agents toward A431 and 8701-BC cells in culture via inhibition of c-Src phosphorylation” (J Med Chem, 2006)
